PLCb3 inh – PLC-beta3 (human) inhibition, primary screen; AID 720704; 370,000 compounds, 0.18% hits; inhibition, % at 12.2 µM; Purified PLC-beta3, fluorogenic substrate, fluorescence; Q01970; in the data active = inhibition above about 11%
Target sequence (Q01970 whole entry, looked up): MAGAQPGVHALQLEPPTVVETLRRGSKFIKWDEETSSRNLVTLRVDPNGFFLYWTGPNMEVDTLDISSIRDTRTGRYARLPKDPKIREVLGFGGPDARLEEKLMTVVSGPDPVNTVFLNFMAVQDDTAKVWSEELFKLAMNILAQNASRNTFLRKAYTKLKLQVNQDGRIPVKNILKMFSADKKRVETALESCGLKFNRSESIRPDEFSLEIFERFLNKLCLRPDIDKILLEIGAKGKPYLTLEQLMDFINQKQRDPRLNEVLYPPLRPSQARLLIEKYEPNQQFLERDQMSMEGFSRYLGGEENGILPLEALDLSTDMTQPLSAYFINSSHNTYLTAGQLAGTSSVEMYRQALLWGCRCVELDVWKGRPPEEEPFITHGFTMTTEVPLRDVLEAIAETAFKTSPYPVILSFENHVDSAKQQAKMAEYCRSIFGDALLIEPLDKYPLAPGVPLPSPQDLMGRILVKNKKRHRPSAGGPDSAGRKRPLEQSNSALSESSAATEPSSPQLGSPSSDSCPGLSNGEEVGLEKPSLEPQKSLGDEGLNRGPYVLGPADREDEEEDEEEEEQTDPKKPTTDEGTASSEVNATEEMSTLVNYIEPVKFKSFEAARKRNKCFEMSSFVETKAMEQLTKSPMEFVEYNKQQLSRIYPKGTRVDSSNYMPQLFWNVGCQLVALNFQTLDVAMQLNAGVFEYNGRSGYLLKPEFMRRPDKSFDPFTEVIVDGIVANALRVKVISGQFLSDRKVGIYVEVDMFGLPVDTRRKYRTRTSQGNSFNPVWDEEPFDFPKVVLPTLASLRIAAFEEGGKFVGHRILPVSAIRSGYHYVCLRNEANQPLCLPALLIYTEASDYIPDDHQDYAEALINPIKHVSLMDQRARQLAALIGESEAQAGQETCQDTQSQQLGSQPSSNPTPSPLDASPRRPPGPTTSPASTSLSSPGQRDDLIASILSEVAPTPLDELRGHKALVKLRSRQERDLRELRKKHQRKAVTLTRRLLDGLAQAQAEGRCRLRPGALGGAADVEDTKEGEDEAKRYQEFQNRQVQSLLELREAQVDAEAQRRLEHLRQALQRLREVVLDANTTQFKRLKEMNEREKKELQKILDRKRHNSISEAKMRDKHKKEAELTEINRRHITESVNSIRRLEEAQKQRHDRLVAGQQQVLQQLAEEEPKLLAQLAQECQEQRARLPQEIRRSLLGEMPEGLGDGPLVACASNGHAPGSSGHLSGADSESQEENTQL
proCasp7 act – counter-screen: procaspase-7 (human) activation; 330,000 compounds, 0.093% hits; AID 463210; recombinant procaspase-7, Ac-DEVD-pNA absorbance 405 nm; D23A/D198A/D206A triple mutant, cannot self-cleave; scale: DMSO 0, 5 µM enzyme 100; activation, % at 8.5 µM; P55210;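 active = percent activation above the screen-wide mean plus 3 SD, cut at about 25% in these data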
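Replicates: singlicate. Assay system: Procaspase-7 triple mutant (PC-7 D3A). Signal: 405 nm absorbance of p-nitroaniline. Times: 1 h preincubation, 2 h reaction. Buffer or medium: Zinc-free HEPES pH 7.4 with 300 mM NaCl, 0.01% Triton X-100. Also added: DEVD-pNA substrate. Benchmarks: DMSO wells as 0%, DMSO with 5 µM added PC-7 as 100%.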
PLCg1 inh – PLC-gamma1 (human) inhibition, primary screen; purified PLC-gamma1, fluorogenic substrate, fluorescence; AID 720700; 370,000 compounds, 0.84% hits; P19174; inhibition, % at 12.2 µM
HGIII-sPLA2 inh – Inhibits HGIII-sPLA2 liposome hydrolysis, primary screen. QFRET BODIPY PC-A2 liposome hydrolysis, fluorescence. inhibition, % at 12.2 µM. Q9NZ20. 370,000 compounds, 0.56% hits. AID 743126;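 active = inhibition above mean plus 3 SD of compounds lying within the high and low control bounds, cut at about 19% in these data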
proCasp3 act – activators of human procaspase-3 | P42574 | recombinant procaspase-3 D3A, Ac-DEVD-pNA absorbance 405 nm | activation, % at 8.5 µM | 330,000 compounds, 0.11% hits;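 active = activation above the mean of all tested compounds plus 3 SD, cut at about 21% in these data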
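Evaluation: percent activation relative to control range; Material: Procaspase-3 D3A mutant, all three cleavage aspartates alanine; Compound: single dose, 8.5 µM nominal compound, 0.8% DMSO; Replication: one well per compound; Signal: absorbance at 405 nm, 0 and 120 min; Schedule: 1 h preincubation plus 2 h reaction at 25 °C.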
Arr AP2 block – blocks beta-arrestin peptide binding to AP2 adaptin. AID 504490. FITC-arrestin peptide / GST-AP2 beads, flow cytometry; AP2 beta2 appendage carries R879A mutation. inhibition, % at 10 µM. 340,000 compounds, 0.31% hits;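 active = inhibition above a set limit, near 3 SD of compounds lacking own fluorescence, cut at about 54% in these data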
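Measured by: flow cytometry, FL1 (488/535 nm); Material: AP2 appendage R879A on GSH beads; Evaluation: percent response; Timing: pre-incubation 12 min, peptide binding 1 h, room temperature; Also added: 50 nM FITC-arrestin peptide; Medium: PBS with 0.05% Tween 20 and 0.1% BSA.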
PLCgamma1 ctr – PLC-gamma1 inhibition, counter-screen for PLC-beta3 hits | 3,300 compounds, 3.1% hits | purified PLC-gamma1, fluorogenic substrate, fluorescence | shares compounds with PLCg1 inh | inhibition, % at 12.3 µM
PLCbeta3 conf – confirmation of human PLC-beta3 inhibitors; shares compounds with PLCg1 inh; purified PLC-beta3, fluorogenic substrate fluorescence; inhibition, % at 12.3 µM; 3,300 compounds, 1% hits; AID 743261; in the data active = inhibition above about 11%
Numbers stand for hits; i = inactive; nt = no result shown; ! = repeats disagree. Rows were chosen to be rich in hits. Some 1.9% of all compounds tested hit in one or more screens of this group. Cut-off read from the data, not from the text of the source, unless noted: active = inhibition above about 9.5%; inactive = the rest.

SMILES	PLCb3 inh	proCasp7 act	PLCg1 inh	HGIII-sPLA2 inh	proCasp3 act	Arr AP2 block	PLCgamma1 ctr	PLCbeta3 conf
COC(=O)[C@H](C(C)C)N(CCc1cn(Cc2ccccc2)nn1)S(=O)(=O)c1ccccc1Br	i	nt	i	i	nt	nt	nt	nt
CN1CCCN(S(=O)(=O)c2ccc3c(c2)n(C)c(=O)c(=O)n3C)CC1	i	nt	i	i	nt	nt	nt	nt
CCOc1ccccc1OCC(=O)NC1CCCCC1	i	i	11	i	i	i	i	i
COc1ccc(C)cc1NC(=O)CSc1nc(=O)n(CCCN2CCOCC2)c2c1CCCC2	i	i	i	i	i	i	nt	nt
COCCNC(=S)N(C)[C@H]1C[C@H]2c3[nH]c4c(-c5ccccc5)cccc4c3CCN2C(=O)[C@H]1[C@H](C)O	i	nt	i	i	nt	nt	nt	nt
O=c1oc2ccccc2c(O)c1C=NCc1ccccn1	i	i	12	i	i	i	i	i
Cc1nn(Cc2ccccc2)c(C)c1/C=N/NC(=O)CNc1cccc(C(F)(F)F)c1	i	i	9.6	i	i	i	i	i
NC(CCc1ccccc1)c1csc(NC(=O)Nc2ccccc2Oc2ccccc2)n1 (stereo not given)	i	nt	16	i	nt	nt	i	i
Cn1c(CN2CCCC2)nc2cc(NC(=O)c3cccs3)ccc21	i	i	i	i	i	i	nt	nt
Cc1[nH]c(=O)c(C#N)c(C)c1CSc1ncccn1	i	i	12	i	i	i	i	i
CCc1nc2c(OC)cccn2c1N(C)C(=O)c1ccccc1F	i	nt	i	i	nt	nt	nt	nt
CCCC(C)C(=O)Nc1cc([N+](=O)[O-])ccc1F (stereo not given)	i	i	9.7	i	i	i	i	i
CCCCCCCCN1C(=O)[C@@H](CC(=O)N2CCN(C(=O)c3ccco3)CC2)C[C@@]2(C(=O)OC)C1=C[C@H](COCc1ccccc1)O[C@@H]2C	i	nt	i	i	nt	nt	nt	nt
COCCSc1ccccc1C(=O)Nc1nncs1	i	i	10.4	i	i	i	i	i
CC(=O)Nc1ccc(S(=O)(=O)N2CCN(c3ncccn3)CC2)cc1	i	i	i	i	i	i	nt	nt
COC(=O)C1CN(Cc2ccccc2)CCS(=O)(=O)N1Cc1ccc(F)cc1 (stereo not given)	i	nt	i	i	nt	nt	nt	nt
Cc1ccc(-c2c(NC(=O)C3CC3)nc3ncccn23)cc1	i	nt	i	i	nt	nt	nt	nt
COC(=O)NNC(=O)c1ccc(Cl)cc1Cl	i	i	i	i	i	i	nt	nt
CC1(C(=O)NCc2cccc(C(F)(F)F)c2)CCN1Cc1ccc(-c2ccccc2)o1 (stereo not given)	i	nt	9.6	i	nt	nt	i	i
C#CCN(C1CC1)S(=O)(=O)c1ccccc1Br	i	nt	i	i	nt	nt	nt	nt
O=C(O[C@H]1CC[C@@]23CCCN2C(=O)CCC[C@H]3C1)N1CCN(c2ccccc2)CC1	i	nt	i	i	nt	nt	nt	nt
Cc1ccc(NC(=S)N/C(=N/S(=O)(=O)c2ccccc2)c2ccccc2)cc1	i	i	16!	i	i	i	i	i
CN1CCN(c2ccc(CNC(=O)C3(C)Cc4c(-c5ccc(C(N)=O)cc5)ccnc4O3)cc2)CC1 (stereo not given)	i	nt	i	i	nt	nt	nt	nt
O=C(NCc1cccs1)c1cc2c(s1)CCCC2	i	i	11	i	i	i	i	i
CCCNC(=O)c1cccc(Cn2nc(C)c(Br)c2C)c1	i	i	12.2	i	i	i	i	i
SMILES	PLCb3 inh	proCasp7 act	PLCg1 inh	HGIII-sPLA2 inh	proCasp3 act	Arr AP2 block	PLCgamma1 ctr	PLCbeta3 conf
COc1ccc(/C(O)=C2/C(=O)C(=O)N(CC3CCCO3)C2c2cccc(O)c2)cc1 (stereo not given)	i	i	9.6	i	i	i	i	i
O=C(NCc1ccccc1)C1COc2ccccc2O1 (stereo not given)	i	i	9.8	i	i	i	i	i
O=C1N2CCSC2=NC1(NS(=O)(=O)c1ccccc1)C(F)(F)F (stereo not given)	i	i	10.2	i	i	i	i	i
O=C(Nc1ncccn1)C1CCCCC1	i	i	11	i	i	i	i	i
CC(C)CCNC(=O)NC(=O)COC(=O)CCN=C1NS(=O)(=O)c2ccccc21	i	i	11	i	i	i	i	i
C=CC[C@@H](CC(=O)N[C@@H](CO)Cc1ccccc1)C(=O)N[C@H](COC(=O)[C@@H](CC=C)CC(=O)OC(C)(C)C)Cc1ccccc1	i	i	i	i	i	i	nt	nt
O=c1ccnc2n1COCS2	i	i	12	i	i	i	i	i
O=[N+]([O-])c1ccc(F)c(CN2CCN(c3ncc(Cc4ccccc4)cn3)CC2)c1	i	nt	i	i	nt	nt	nt	nt
COC(=O)c1cc2c(c3c4ccccc4n(S(=O)(=O)c4cccc(C)c4)c13)C(=O)N(Cc1ccc(N(C)C)cc1)C2	i	nt	i	i	nt	nt	nt	nt
CN(C(=O)c1ccccc1)C1c2c(ccc3ccccc23)OCC1CO (stereo not given)	i	i	10	i	i	i	i	11
CCc1nc2c(OCc3ccc(Cl)cc3Cl)cccn2c1N(C)C(=O)c1ccccc1F	11	nt	i	i	nt	nt	i	i
O=C(Nc1nnc([C@H]2C[C@H](O)[C@@H](CO)O2)s1)NC(c1ccccc1)c1ccccc1	i	nt	12.0	i	nt	nt	i	i
CCCCNC(=O)COC(=O)c1ccc(C)c(NC(=O)c2ccco2)c1	i	i	i	i	i	i	nt	nt
CC1CCN(S(=O)(=O)c2ccc3c(c2)N(CC(=O)NCCCN2C(C)CCCC2C)C(=O)CO3)CC1 (stereo not given)	i	i	11	i	i	i	i	i
CN(C)c1ccc(/C=N/NC(=O)c2nonc2N)cc1[N+](=O)[O-]	i	i	9.8	i	i	i	i	i
COC(=O)c1cc(COC(=O)c2nc3nc(C)cc(C)n3n2)oc1C	12	i	i	i	i	i	i	i
COc1ccc(C(C)c2cc3c(cc2OCC(=O)O)OCO3)cc1 (stereo not given)	21.1	nt	i	i	nt	nt	i	i
CCCNC(=S)N1CCC(C(=O)c2ccc(Cl)cc2)CC1	i	i	i	i	i	i	nt	nt
COC(=O)C1CN(Cc2cn(Cc3ccc(Cl)cc3)nn2)CCS(=O)(=O)N1Cc1ccc(F)cc1 (stereo not given)	i	nt	i	i	nt	nt	nt	nt
Cc1ccc(S(=O)(=O)N2CCCC2C(=O)NC2CCCCC2)cc1 (stereo not given)	i	i	12	i	i	i	i	i
Cc1ccc(/C(N)=N/OC(=O)c2ccc(Cl)cc2Cl)cc1	13	i	i	i	i	i	i	i
CCn1c(=O)n(CC(=O)N2CCCN(Cc3ccccc3)CC2)c(=O)c2ccccc21	i	nt	i	i	nt	nt	nt	nt
COC(=O)c1cn(-c2ccccc2)c(C)c1C(=O)OC	12	i	i	i	i	i	i	i
